Our source for the Ki, Ratio Ki and inhibition values is ChEMBL document CHEMBL3872208, “Synthesis and pharmacological characterization of novel N-(trans-4-(2-(4-(benzo[d]isothiazol-3-yl)piperazin-1-yl)ethyl)cyclohexyl)amides as potential multireceptor atypical antipsychotics” (Eur J Med Chem, 2016).

For orientation: Ki means the dissociation constant of the complex between target and ligand, obtained from inhibition or displacement.

Assay [1] addresses T1, 5-hydroxytryptamine receptor 1A (Homo sapiens, UniProt P08908).
T1 sequence (P08908 whole entry): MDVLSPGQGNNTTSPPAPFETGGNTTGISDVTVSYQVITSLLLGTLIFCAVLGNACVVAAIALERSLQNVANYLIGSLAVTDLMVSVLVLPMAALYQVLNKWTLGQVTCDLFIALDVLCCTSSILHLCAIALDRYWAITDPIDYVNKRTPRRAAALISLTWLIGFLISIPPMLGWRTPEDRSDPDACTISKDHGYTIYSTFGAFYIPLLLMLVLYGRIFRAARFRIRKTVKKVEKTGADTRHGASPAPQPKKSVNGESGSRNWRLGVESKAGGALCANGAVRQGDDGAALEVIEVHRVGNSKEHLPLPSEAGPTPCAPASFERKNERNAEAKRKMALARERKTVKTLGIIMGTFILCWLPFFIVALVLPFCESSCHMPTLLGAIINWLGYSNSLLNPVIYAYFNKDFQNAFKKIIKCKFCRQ
Put plainly: Displacement of [3H]8-OH-DPAT from recombinant human 5-HT1A receptor expressed in HEK293 cell membranes after 60 mins by scintillation counting method. In general terms: In a radioligand displacement assay an active substance lowers the binding of a labelled ligand.

A further assay deals with D(2) dopamine receptor (Homo sapiens, UniProt P14416). Briefly: Displacement of [3H]spiperone from recombinant human D2L receptor expressed in CHO cell membranes after 60 mins by scintillation counting method.
Chain of D(2) dopamine receptor (P14416 whole entry): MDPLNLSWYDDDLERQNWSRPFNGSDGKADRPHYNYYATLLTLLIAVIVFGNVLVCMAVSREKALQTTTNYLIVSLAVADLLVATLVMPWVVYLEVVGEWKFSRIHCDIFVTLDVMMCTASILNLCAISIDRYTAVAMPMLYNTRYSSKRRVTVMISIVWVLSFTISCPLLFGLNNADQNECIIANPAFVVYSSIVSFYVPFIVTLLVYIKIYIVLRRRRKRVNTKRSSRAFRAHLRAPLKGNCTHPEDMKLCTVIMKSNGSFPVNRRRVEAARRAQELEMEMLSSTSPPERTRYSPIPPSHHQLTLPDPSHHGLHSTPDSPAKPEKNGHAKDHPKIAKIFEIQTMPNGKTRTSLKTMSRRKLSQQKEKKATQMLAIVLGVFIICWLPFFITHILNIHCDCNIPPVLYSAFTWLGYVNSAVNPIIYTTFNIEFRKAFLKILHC
Another assay concerns CHO. Briefly: Selectivity ratio of Ki for displacement of [3H]spiperone from recombinant human D2L receptor expressed in CHO cell membranes to Ki for displacement of [3H]methyl-spiperone from recombinant human D3 receptor expressed in CHO cell membranes. The method, boiled down:
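D2L binding: CHO membranes (16 µg protein) with 0.3 nM [3H]methyl-spiperone in 50 mM Tris-HCl pH 7.4, 120 mM NaCl, 10 mM MgCl2, 1 mM EDTA, with butaclamol for nonspecific binding. D3 binding: membranes (8 µg) with 0.3 nM [3H]methyl-spiperone in the same Tris buffer with 5 mM KCl, 5 mM MgCl2, 5 mM EDTA, with (+)butaclamol for nonspecific binding. Both run 60 min at 22 °C, then GF/B filtration. Ki by Cheng–Prusoff; ratio is D2 Ki/D3 Ki.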

The target in a further assay is D(3) dopamine receptor (Homo sapiens, UniProt P35462). Put plainly: Displacement of [3H]methyl-spiperone from recombinant human D3 receptor expressed in CHO cell membranes after 60 mins by scintillation counting method.
Chain of D(3) dopamine receptor (P35462 whole entry): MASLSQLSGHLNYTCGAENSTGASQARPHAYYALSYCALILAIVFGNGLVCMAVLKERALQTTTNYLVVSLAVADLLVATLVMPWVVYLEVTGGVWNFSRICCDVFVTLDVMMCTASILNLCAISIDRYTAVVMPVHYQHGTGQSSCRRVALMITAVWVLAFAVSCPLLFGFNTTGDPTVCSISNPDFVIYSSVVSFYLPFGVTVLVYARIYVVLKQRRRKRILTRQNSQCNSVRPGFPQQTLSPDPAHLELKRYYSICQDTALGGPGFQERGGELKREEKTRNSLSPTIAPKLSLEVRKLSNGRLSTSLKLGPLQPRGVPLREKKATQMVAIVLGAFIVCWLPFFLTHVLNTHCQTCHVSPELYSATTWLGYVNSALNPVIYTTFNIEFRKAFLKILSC
Assay [2] deals with 5-hydroxytryptamine receptor 2A (Homo sapiens, UniProt P28223). Briefly: Displacement of [3H]ketanserin from recombinant human 5-HT2A receptor expressed in HEK293 cell membranes after 60 mins by scintillation counting method.
Chain of 5-hydroxytryptamine receptor 2A (P28223 whole entry): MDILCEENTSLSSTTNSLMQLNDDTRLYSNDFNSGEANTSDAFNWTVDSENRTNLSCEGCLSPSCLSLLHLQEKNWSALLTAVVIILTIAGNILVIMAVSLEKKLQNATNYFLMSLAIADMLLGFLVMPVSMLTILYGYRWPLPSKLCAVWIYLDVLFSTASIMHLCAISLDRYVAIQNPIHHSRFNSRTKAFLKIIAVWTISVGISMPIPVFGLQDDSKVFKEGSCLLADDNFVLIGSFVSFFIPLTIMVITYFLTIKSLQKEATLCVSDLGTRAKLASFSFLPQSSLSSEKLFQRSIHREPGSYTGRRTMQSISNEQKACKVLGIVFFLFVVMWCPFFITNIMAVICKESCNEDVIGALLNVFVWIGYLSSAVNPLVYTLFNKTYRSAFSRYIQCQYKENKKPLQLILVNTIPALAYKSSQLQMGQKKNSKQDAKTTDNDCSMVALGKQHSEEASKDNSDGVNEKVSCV
Another assay deals with Rattus norvegicus. Briefly: Antipsychotic activity in Sprague-Dawley rat assessed as inhibition of conditioned avoidance behavior at 1.0 to 2.0 mg/kg, ip administered as single dose measured after 1 hr. It is filed as functional, organism-based. The essentials: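 Male SD rats (150–180 g, 6 per group) trained in automated shuttle-boxes; only rats exceeding 80% avoidance were used. Single i.p. dose of 1.0 or 2.0 mg/kg given 1 h before a 20-trial session. Read-out is percentage of avoidance (mean ± SEM, n = 6), compared with the vehicle group.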

Calls of active or inactive are those of the source. The calls are words filed in the database; no cut-off is given here.

With `Cc1ccc(S(=O)(=O)N[C@H]2CC[C@H](CCN3CCN(c4nsc5ccccc45)CC3)CC2)cc1`, the Ki in assay [1] was 3.9 nM; at D(2) dopamine receptor, 0.42 nM; on D(3) dopamine receptor, 0.062 nM; in assay [2] it was 0.26 nM. Besides, in the assay with CHO, the Ratio Ki is 6.77.

As to `O=C(Nc1cccnc1)N[C@H]1CC[C@H](CCN2CCN(c3nsc4ccccc34)CC2)CC1`, the Ki in assay [1] worked out at 12 nM; at D(2) dopamine receptor, 0.51 nM; on D(3) dopamine receptor it was 0.055 nM; in assay [2], 0.14 nM. For the same compound, the Ratio Ki in the assay with CHO was 9.27.

As for `O=S(=O)(N[C@H]1CC[C@H](CCN2CCN(c3nsc4ccccc34)CC2)CC1)c1cccnc1`, the Ki in assay [1] is 11 nM; on D(2) dopamine receptor, 0.35 nM; on D(3) dopamine receptor, 0.058 nM; in assay [2], 8.1 nM. Besides, the Ratio Ki in the assay with CHO is 6.03.

Take `O=C(N[C@H]1CC[C@@H](CCN2CCN(c3nsc4ccccc34)CC2)CC1)c1ccco1`: the Ki in assay [1] turned out to be 2.2 nM; at D(2) dopamine receptor it was 6.3 nM; at D(3) dopamine receptor, 2.3 nM; in assay [2] it was 0.19 nM. Moreover, the Ratio Ki in the assay with CHO turned out to be 2.74.

For `Nc1ccc2c(N3CCN(CC[C@H]4CC[C@H](NC(=O)c5ccco5)CC4)CC3)nsc2c1`, the Ki came out at 33 nM in assay [1], 14 nM at D(2) dopamine receptor, 1.1 nM at D(3) dopamine receptor and 4.3 nM in assay [2]. Also, the Ratio Ki in the assay with CHO was found to be 12.7.

As for `O=C(c1ccco1)N1CCC(CCN2CCN(c3nsc4ccccc34)CC2)CC1`, the Ki in assay [1] was 0.72 nM; on D(2) dopamine receptor, 15 nM; on D(3) dopamine receptor, 7.3 nM; in assay [2] it was 2.2 nM. Also, in the assay on CHO, the Ratio Ki turned out to be 2.2.

With `O=C(NCc1ccccc1)N[C@H]1CC[C@H](CCN2CCN(c3nsc4ccccc34)CC2)CC1`, the Ki amounted to 5.3 nM in assay [1], 1.4 nM at D(2) dopamine receptor, 0.18 nM at D(3) dopamine receptor and 0.91 nM in assay [2]. For the same compound, the Ratio Ki in the assay with CHO is 7.78.

On to `CCCS(=O)(=O)N[C@H]1CC[C@H](CCN2CCN(c3nsc4ccccc34)CC2)CC1`, for which the Ki in assay [1] was found to be 1.1 nM; at D(2) dopamine receptor, 1.9 nM; on D(3) dopamine receptor, 0.22 nM; in assay [2] it was 0.34 nM. Further, the Ratio Ki in the assay with CHO came to 8.64.

As for `CCN(C)C(=O)N[C@H]1CC[C@H](CCN2CCN(c3nsc4ccccc34)CC2)CC1`, the Ki in assay [1] was 1.4 nM; on D(2) dopamine receptor, 0.51 nM; at D(3) dopamine receptor, 0.78 nM; in assay [2], 0.5 nM. Further, the Ratio Ki with CHO stood at 0.65.

Turning to `CS(=O)(=O)N[C@H]1CC[C@H](CCN2CCN(c3nsc4ccccc34)CC2)CC1`, the Ki worked out at 1.3 nM in assay [1], 8.9 nM on D(2) dopamine receptor, 0.095 nM at D(3) dopamine receptor and 0.28 nM in assay [2]. Moreover, the Ratio Ki in the assay with CHO worked out at 93.7.

With `CN(C(=O)N[C@H]1CC[C@H](CCN2CCN(c3nsc4ccccc34)CC2)CC1)c1ccccc1`, the figures for the Ki (in assay [1]; at D(3) dopamine receptor) were 5.2 nM and 1.2 nM, respectively.

In the case of `O=C(NC[C@H]1CC[C@H](CN2CCN(c3nsc4ccccc34)CC2)CC1)c1ccco1`, the Ki in assay [1] stood at 5.3 nM; at D(2) dopamine receptor, 8.9 nM; at D(3) dopamine receptor it was 1 nM; in assay [2], 16 nM. For the same compound, in the assay on CHO, the Ratio Ki is 8.9.

As to `CN(C)C(=O)N[C@H]1CC[C@H](CCN2CCN(c3nsc4ccccc34)CC2)CC1`, the Ki in assay [1] stood at 1.2 nM; on D(2) dopamine receptor, 0.53 nM; at D(3) dopamine receptor it was 0.4 nM; in assay [2], 0.6 nM. The Ratio Ki with CHO came out at 1.33.

For the compound `O=C(N[C@H]1CC[C@H](CCN2CCN(c3nsc4ccccc34)CC2)CC1)c1cccnc1`, the Ki in assay [1] was 2.1 nM; at D(2) dopamine receptor, 0.85 nM; on D(3) dopamine receptor, 0.09 nM; in assay [2] it was 0.29 nM. Moreover, the Ratio Ki in the assay on CHO was 9.44.

Regarding `CN([C@H]1CC[C@H](CCN2CCN(c3nsc4ccccc34)CC2)CC1)S(=O)(=O)c1cccs1`, the Ki in assay [1] was found to be 2.9 nM; on D(2) dopamine receptor, 0.3 nM; on D(3) dopamine receptor, 0.046 nM; in assay [2], 1.2 nM. Besides, in the assay on CHO, the Ratio Ki is 6.52.

Consider `CCOC(=O)N[C@H]1CC[C@@H](CCN2CCN(c3nsc4ccccc34)CC2)CC1`, for which the Ki in assay [1] amounted to 0.57 nM; on D(2) dopamine receptor, 4 nM; on D(3) dopamine receptor, 2 nM; in assay [2] it was 0.18 nM. Besides, the Ratio Ki in the assay with CHO is 2.

In the case of `O=C(N[C@H]1CC[C@H](CCN2CCN(c3nsc4ccccc34)CC2)CC1)C(F)(F)F`, the Ki in assay [1] is 1.1 nM; on D(2) dopamine receptor, 1.7 nM; at D(3) dopamine receptor, 0.27 nM; in assay [2], 0.63 nM. The Ratio Ki in the assay with CHO is 6.3.

As to `COCC(=O)N[C@H]1CC[C@H](CCN2CCN(c3nsc4ccccc34)CC2)CC1`, the Ki in assay [1] worked out at 3 nM; on D(2) dopamine receptor, 9.6 nM; at D(3) dopamine receptor it was 0.31 nM; in assay [2], 0.24 nM. The Ratio Ki with CHO came out at 31.

Turning to `CCCC(=O)N[C@H]1CC[C@H](CCN2CCN(c3nsc4ccccc34)CC2)CC1`, the Ki in assay [1] is 2.1 nM; on D(2) dopamine receptor, 2.8 nM; at D(3) dopamine receptor it was 0.14 nM; in assay [2] it was 0.87 nM. Besides, in the assay on CHO, the Ratio Ki came out at 20.

With `CC(=O)N[C@H]1CC[C@H](CCN2CCN(c3nsc4ccccc34)CC2)CC1`, the inhibition constant Ki in assay [1] was 0.69 nM; on D(2) dopamine receptor, 25 nM; at D(3) dopamine receptor, 0.16 nM; in assay [2], 5.8 nM. In addition, the Ratio Ki in the assay with CHO was 156.

For the compound `O=C(N[C@H]1CC[C@H](CCN2CCN(c3nsc4cc([N+](=O)[O-])ccc34)CC2)CC1)c1ccco1`, the Ki in assay [1] was 39 nM; at D(2) dopamine receptor, 26 nM; at D(3) dopamine receptor, 0.24 nM; in assay [2] it was 1.8 nM. The Ratio Ki in the assay on CHO was determined as 108.

Regarding `N[C@H]1CC[C@H](CCN2CCN(c3nsc4ccccc34)CC2)CC1`, the Ki in assay [1] is 7.2 nM; at D(2) dopamine receptor, 4.6 nM; on D(3) dopamine receptor it was 9.6 nM; in assay [2] it was 0.21 nM. Besides, the Ratio Ki in the assay on CHO is 0.48.

In the case of `O=C(N[C@H]1CC[C@H](CCN2CCN(c3nsc4ccccc34)CC2)CC1)N1CCOCC1`, the Ki in assay [1] is 15 nM; at D(2) dopamine receptor, 2.2 nM; on D(3) dopamine receptor, 1.6 nM; in assay [2] it was 3.2 nM. Also, in the assay on CHO, the Ratio Ki is 1.38.

For the compound `CCOC(=O)N1CCC(CCN2CCN(c3nsc4ccccc34)CC2)CC1`, the Ki in assay [1] was 1.3 nM; on D(2) dopamine receptor, 10 nM; on D(3) dopamine receptor it was 8.7 nM; in assay [2] it was 3.3 nM. Also, the Ratio Ki in the assay on CHO worked out at 1.15.

As for `O=C(N[C@H]1CC[C@H](CCN2CCN(c3nsc4ccccc34)CC2)CC1)c1cccs1`, the Ki is 1.1 nM in assay [1], 0.19 nM on D(2) dopamine receptor, 0.056 nM on D(3) dopamine receptor and 0.15 nM in assay [2]. Moreover, the Ratio Ki in the assay with CHO amounted to 3.4.

With `O=C(N[C@H]1CC[C@H](CCN2CCN(c3nsc4ccccc34)CC2)CC1)c1ccc[nH]1`, the Ratio Ki in the assay with CHO is 0.68.

For `O=C(N[C@H]1CC[C@H](CCN2CCN(c3nsc4ccccc34)CC2)CC1)C1CC1`, the Ki in assay [1] amounted to 0.92 nM; at D(2) dopamine receptor, 0.85 nM; on D(3) dopamine receptor it was 0.21 nM; in assay [2], 0.35 nM. The Ratio Ki in the assay with CHO is 4.05.

`O=S(=O)(N[C@H]1CC[C@H](CCN2CCN(c3nsc4ccccc34)CC2)CC1)c1cccs1`: in assay [1], the Ki was found to be 1.1 nM. Further, in the assay on Rattus norvegicus, the inhibition entry was “Active”.

Take `CCC(=O)N[C@H]1CC[C@H](CCN2CCN(c3nsc4ccccc34)CC2)CC1`: the Ki in assay [1] was 1.5 nM; on D(2) dopamine receptor, 18 nM; on D(3) dopamine receptor, 0.052 nM; in assay [2], 1.1 nM. The Ratio Ki in the assay with CHO came out at 346.

On to `O=C(N[C@H]1CC[C@H](CCN2CCN(c3nsc4ccccc34)CC2)CC1)C1CCCCC1`, for which the Ki stood at 5.6 nM in assay [1], 0.94 nM on D(2) dopamine receptor, 0.19 nM on D(3) dopamine receptor and 0.36 nM in assay [2]. Also, the Ratio Ki in the assay with CHO turned out to be 4.95.

As to `O=C(N[C@H]1CC[C@H](CCN2CCN(c3nsc4ccccc34)CC2)CC1)c1ccccc1`, the Ki in assay [1] turned out to be 1.7 nM; at D(2) dopamine receptor, 0.33 nM; on D(3) dopamine receptor it was 0.047 nM; in assay [2], 0.24 nM. For the same compound, the Ratio Ki with CHO turned out to be 7.02.

Regarding `CC(C)N(C(=O)N[C@H]1CC[C@H](CCN2CCN(c3nsc4ccccc34)CC2)CC1)C(C)C`, the Ki in assay [1] is 2.3 nM; at D(2) dopamine receptor, 0.72 nM; on D(3) dopamine receptor it was 1.4 nM; in assay [2], 0.38 nM. In the assay on CHO, the Ratio Ki amounted to 0.51.
